Values after ≈ are worked out from the molar mass of the structure shown.
Tests used:
Format in all cases: functional
Artemia = test: Lethal concentration required against bioactivity using brine shrimp lethality test
PC-3 = test: Cytotoxicity concentration against human prostate […] PC-3 cell line; settings: read-out: ED50 (the source's name)
Method in brief: (§1)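 7-day MTT cytotoxicity assay in human tumor cells, run at the Purdue Cancer Center cell culture lab under standard protocols. Samples serially diluted and each concentration tested in duplicate. ED50 calculated from the averaged values per concentration. Adriamycin included as positive control in every experiment.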

A498 = test: Cytotoxicity concentration against human kidney carcinoma A-498 cell line; settings: read-out: ED50 (the source's name); method in brief: as §1
A549 = test: Cytotoxicity concentration against human lung carcinoma A-549 cell line; settings: read-out: ED50 (the source's name); method in brief: as §1
MCF7 = test: Cytotoxicity concentration against human breast carcinoma MCF-7 cell line; settings: read-out: ED50 (the source's name); method in brief: as §1
HT-29 = test: Cytotoxicity concentration against human colon […] HT-29 cell line; settings: read-out: ED50 (the source's name); method in brief: as §1
Culicidae = test: Lethal concentration required against bioactivity using yellow fever mosquito larvae assay
MIA PaCa-2 = test: Cytotoxicity concentration against human pancreatic carcinoma PaCa-2 cell line; settings: read-out: ED50 (the source's name); method in brief: as §1

**Q.** With `CCCCCCCCCCCC[C@@H](O)[C@H]1CC[C@H]([C@H]2CC[C@H]([C@H](O)CC[C@H](O)CCCCCCCC3=C[C@H](C)OC3=O)O2)O1` as the compound, how does the LC50 (Artemia) read?
**A.** Its LC50 is 4.58 µg/mL (≈ 7.35 µM).

**Q.** And the EC50 (PC-3)?
**A.** The EC50 was 0.000242 µg/mL (≈ 0.000388 µM).

**Q.** And the EC50 (A498)?
**A.** The EC50 was 0.0353 µg/mL (≈ 0.0567 µM).

**Q.** What about the EC50 (A549) of the same compound?
**A.** Its EC50 is 0.000493 µg/mL (≈ 0.000791 µM).

**Q.** And the EC50 (MCF7)?
**A.** Its EC50 is 0.215 µg/mL (≈ 0.345 µM).

**Q.** What about the EC50 (HT-29) of the same compound?
**A.** Its EC50 is 0.0116 µg/mL (≈ 0.0186 µM).

**Q.** And the LC50 (Culicidae)?
**A.** Its LC50 is 8.29 µg/mL (≈ 13.3 µM).

**Q.** How did the LC50 (Artemia) turn out when `CCCCCCCCCCCCCC[C@@H](O)[C@H]1CC[C@H]([C@H]2CC[C@H]([C@H](O)CCCCCC[C@@H](O)CC3=C[C@H](C)OC3=O)O2)O1` was run?
**A.** Its LC50 is 18.7 µg/mL (≈ 30 µM).

**Q.** And the EC50 (PC-3)?
**A.** Its EC50 is 0.0701 µg/mL (≈ 0.113 µM).

**Q.** And the EC50 (A498)?
**A.** Its EC50 is 0.544 µg/mL (≈ 0.873 µM).

**Q.** What about the EC50 (A549) of the same compound?
**A.** The EC50 was 0.295 µg/mL (≈ 0.474 µM).

**Q.** And the EC50 (MIA PaCa-2)?
**A.** The EC50 was 0.0173 µg/mL (≈ 0.0278 µM).

**Q.** And the EC50 (MCF7)?
**A.** The EC50 was 0.889 µg/mL (≈ 1.43 µM).

**Q.** What about the EC50 (HT-29) of the same compound?
**A.** The EC50 was 0.525 µg/mL (≈ 0.843 µM).

**Q.** What about the LC50 (Culicidae) of the same compound?
**A.** The LC50 was 141 µg/mL (≈ 226 µM).

**Q.** What does the source list for `CCCCCCCCCCCCCC[C@@H](O)[C@H]1CC[C@H]([C@H]2CC[C@H]([C@H](O)CCCC[C@@H](O)CC3=C[C@H](C)OC3=O)O2)O1`?
**A.** LC50 (Artemia): 9.42 µg/mL (≈ 15.8 µM); EC50 (PC-3): 2.96 µg/mL (≈ 4.98 µM); EC50 (A498): 0.127 µg/mL (≈ 0.213 µM); EC50 (A549): 0.455 µg/mL (≈ 0.765 µM); EC50 (MIA PaCa-2): 1.09 µg/mL (≈ 1.83 µM); EC50 (MCF7): 0.088 µg/mL (≈ 0.148 µM); EC50 (HT-29): 1 µg/mL (≈ 1.68 µM); LC50 (Culicidae): 75.7 µg/mL (≈ 127 µM)

**Q.** What does the source list for `CCCCCCCCCC[C@@H](O)[C@H]1CC[C@H]([C@H]2CC[C@H]([C@H](O)CCCCCCCC[C@@H](O)CC3=C[C@H](C)OC3=O)O2)O1` [PARVIFLORIN]?
**A.** LC50 (Artemia): 0.088 µg/mL (≈ 0.148 µM); EC50 (MCF7): 1.72 µg/mL (≈ 2.89 µM); EC50 (HT-29): 0.549 µg/mL (≈ 0.923 µM)

**Q.** What does the source list for `COc1cccc2c1C(=O)c1c(O)c3c(c(O)c1C2=O)C[C@@](O)(C(=O)CO)C[C@@H]3O[C@H]1C[C@H](N)[C@H](O)[C@H](C)O1` [DOXORUBICIN]?
**A.** LC50 (Artemia): 0.26 µg/mL (≈ 0.478 µM); EC50 (PC-3): 0.287 µg/mL (≈ 0.528 µM); EC50 (A498): 0.0663 µg/mL (≈ 0.122 µM); EC50 (A549): 0.0262 µg/mL (≈ 0.0482 µM); EC50 (MIA PaCa-2): 0.034 µg/mL (≈ 0.0626 µM); EC50 (MCF7): 0.194 µg/mL (≈ 0.357 µM); EC50 (HT-29): 0.0494 µg/mL (≈ 0.0909 µM)

**Q.** What does the source list for `CCCCCCCCCCCC[C@@H](O)[C@H]1CC[C@H]([C@H]2CC[C@H]([C@H](O)CCCCCC[C@@H](O)CC3=C[C@H](C)OC3=O)O2)O1`?
**A.** LC50 (Artemia): 7.34 µg/mL (≈ 12.3 µM); EC50 (PC-3): 2.2 µg/mL (≈ 3.7 µM); EC50 (A498): 0.064 µg/mL (≈ 0.108 µM); EC50 (A549): 0.143 µg/mL (≈ 0.24 µM); EC50 (MIA PaCa-2): 0.0792 µg/mL (≈ 0.133 µM); EC50 (MCF7): 0.0154 µg/mL (≈ 0.0259 µM); EC50 (HT-29): 0.00332 µg/mL (≈ 0.00558 µM); LC50 (Culicidae): 30.4 µg/mL (≈ 51.1 µM)

**Q.** Which LC50 (Artemia) does the source give for `CCCCCCCCCCC(O)C1CCC(C2CCC(C(O)CCCCCCCC[C@H](O)CC3=C[C@@H](C)OC3=O)O2)O1` (stereo partly specified) [ASIMICIN] here?
**A.** The LC50 was 0.026 µg/mL (≈ 0.0437 µM).

**Q.** And the EC50 (A549)?
**A.** Its EC50 is 0.00843 µg/mL (≈ 0.0142 µM).

**Q.** And the EC50 (MCF7)?
**A.** Its EC50 is 0.852 µg/mL (≈ 1.43 µM).

**Q.** What about the LC50 (Culicidae) of the same compound?
**A.** The LC50 was 3.04 µg/mL (≈ 5.11 µM).

**Q.** With `CCCCCCC[C@H]1CC[C@H](CCCC[C@@H](O)[C@H]2CC[C@H](CCC[C@H](O)[C@@H](O)CCCCCCCC3=C[C@H](C)OC3=O)O2)O1` [ASIMIN] as the compound, how does the LC50 (Artemia) read?
**A.** Its LC50 is 0.0046 µg/mL (≈ 0.00738 µM).
